How the values were obtained:
[1] = Selectivity index, ratio of CC50 for human HeLa cells to EC50 for Leishmania donovani LdBOB amastigotes infected in human THP1 cells; format: toxicity, cell-based; details: read-out: Ratio CC50/EC50
Method in brief: (§1)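 Selectivity index computed as CC50 (HeLa, Alamar blue) divided by EC50 for the respective parasite stage.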

Leishmania infantum [2] = assay: Antileishmanial activity against Leishmania infantum JPCM5 MCAN/ES/98/LLM-87 axenic amastigotes after 72 hrs by alamar blue assay; format: functional, organism-based; details: MCAN/ES/98/LLM-87, 72 h
Method in brief: (§2)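 Axenic amastigotes (L. donovani LdBOB; L. infantum clone JPCM5, grown at 26 °C in HOMEM) incubated 72 h with compounds. Viability read by Alamar blue; EC50 determined.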

Leishmania infantum [3] = assay: Antileishmanial activity against Leishmania infantum JPCM5 MCAN/ES/98/LLM-87 promastigotes after 72 hrs by alamar blue assay; format: functional, organism-based; details: MCAN/ES/98/LLM-87, 72 h
Method in brief: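 L. infantum JPCM5 promastigotes grown at 26 °C in HOMEM. Exposed to serial compound dilutions for 72 h, then Alamar blue read-out to give EC50.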

[4] = Cytotoxicity against human HeLa cells after 65 hrs by alamar blue assay; format: cell-based
Method in brief: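 HeLa cells first screened at 500 µM. Active compounds then tested for CC50: cells seeded at 2 × 10^4/well, exposed to compound 65 h, then Alamar Blue added for a further 5 h.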

[5] = Selectivity index, ratio of CC50 for human HeLa cells to EC50 for Leishmania donovani promastigotes; format: toxicity; details: read-out: Ratio CC50/EC50; method in brief: as §1
Leishmania donovani [6] = assay: Antileishmanial activity against Leishmania donovani LdBOB amastigotes infected in human THP1 cells after 72 hrs by Giemsa staining based microscopic method; format: functional, organism-based; details: THP-1, 72 h
Method in brief: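 THP-1 cells, kept in MEM plus 10% FBS, plated at 20,000/well with 10 nM PMA, 37 °C, 5% CO2, 75 h. Washed in PBS with 1 mM CaCl2, 0.5 mM MgCl2, 0.1% BSA. Infected with axenic LdBOB amastigotes at MOI 5 for 18 h, washed, serial compound dilutions for 72 h. Methanol fixation, Giemsa stain, ~200 macrophages/well counted. % infection vs untreated control (100%) gives EC50.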

[7] = Selectivity index, ratio of CC50 for human HeLa cells to EC50 for Leishmania donovani LdBOB axenic amastigotes; format: toxicity; details: read-out: Ratio CC50/EC50; method in brief: as §1
Leishmania donovani [8] = assay: Antileishmanial activity against Leishmania donovani promastigotes after 72 hrs by alamar blue assay; format: functional, organism-based
Method in brief: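 L. donovani promastigotes grown at 26 °C in M199 plus 10% heat-inactivated FCS. Exposed to serial compound dilutions for 72 h, then Alamar blue read-out to give EC50.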

[9] = Selectivity index, ratio of CC50 for human HeLa cells to EC50 for Leishmania infantum JPCM5 MCAN/ES/98/LLM-87 axenic amastigotes; format: toxicity; details: read-out: Ratio CC50/EC50; method in brief: as §1
Leishmania infantum [10] = assay: Selectivity ratio of EC50 for antileishmanial activity against Leishmania infantum JPCM5 MCAN/ES/98/LLM-87 promastigotes to EC50 for antileishmanial activity against Leishmania infantum JPCM5 MCAN/ES/98/LLM-87 amastigotes; format: functional
[11] = Selectivity index, ratio of CC50 for human HeLa cells to EC50 for Leishmania infantum JPCM5 MCAN/ES/98/LLM-87 promastigotes; format: toxicity; details: read-out: Ratio CC50/EC50; method in brief: as §1
Leishmania donovani [12] = assay: Antileishmanial activity against Leishmania donovani LdBOB axenic amastigotes after 72 hrs by alamar blue assay; format: functional, organism-based; method in brief: as §2
Leishmania infantum [13] = assay: Potency index, ratio of pentamidine EC50 to compound EC50 for antileishmanial activity against Leishmania infantum JPCM5 MCAN/ES/98/LLM-87 promastigotes; format: functional
Leishmania infantum [14] = assay: Potency index, ratio of miltefosine EC50 to compound EC50 for antileishmanial activity against Leishmania infantum JPCM5 MCAN/ES/98/LLM-87 promastigotes; format: functional

Row | Structure (SMILES) | selectivity ratio [1] | EC50 (Leishmania infantum [2]) [µM] | EC50 (Leishmania infantum [3]) [µM] | CC50 at 65 h [4] [µM] | selectivity ratio [5] | EC50 (Leishmania donovani [6]) [µM] | selectivity ratio [7] | EC50 (Leishmania donovani [8]) [µM] | selectivity ratio [9] | Ratio EC50 (Leishmania infantum [10]) | selectivity ratio [11] | EC50 (Leishmania donovani [12]) [µM] | Ratio EC50 (Leishmania infantum [13]) | Ratio EC50 (Leishmania infantum [14])
1 | COc1ccc(N2CCN(C(=O)c3cc4c([nH]c5ccccc54)c(-c4ccccc4)n3)CC2)cc1 | > 54.4 | 5.2 | 9.07 | > 500 | > 79.1 | 9.2 | > 179 | 6.32 | > 96.2 | 2 - 5 | > 55.1 | 2.8 |  | 
2 | Cc1ccccc1N1CCN(C(=O)c2cc3c([nH]c4ccccc43)c(-c3ccccc3)n2)CC1 | > 52.1 |  | 36.2 | > 500 | > 39.7 | 9.6 | > 83.3 | 12.6 |  |  | > 13.8 | 6 |  | 
3 | O=C(c1cc2c([nH]c3ccccc32)c(-c2ccccc2)n1)N1CCN(c2ccc([N+](=O)[O-])cc2)CC1 | > 23.3 | 24.8 | 19.8 | > 500 | > 39.1 | 21.5 | > 42.4 | 12.8 | > 20.2 |  | > 25.5 | 11.8 |  | 
4 | O=C(c1cc2c([nH]c3ccccc32)c(-c2ccccc2)n1)N1CCN(c2cccc(Cl)c2Cl)CC1 | > 78.1 | 2.9 | 10.7 | > 500 | > 71.9 | 6.4 | > 87.7 | 6.95 | > 172 | 2 - 5 | > 46.7 | 5.7 |  | 
5 | O=C(c1cc2c([nH]c3ccccc32)c(-c2ccccc2)n1)N1CCN(Cc2ccccc2)CC1 | 3.3 |  | 24.3 | 28.9 | 1.8 | 8.8 | 2.3 | 16.4 |  |  | 1.2 | 12.6 |  | 
6 | O=C(c1cc2c([nH]c3ccccc32)c(-c2ccccc2)n1)N1CCN(c2ccccc2F)CC1 | > 125 | 9.4 | 14.9 | > 500 | > 144 | 4 | > 179 | 3.47 | > 53.2 |  | > 33.6 | 2.8 |  | 
7 | Cc1ccc(N2CCN(C(=O)c3cc4c([nH]c5ccccc54)c(-c4ccccc4)n3)CC2)cc1 | > 87.7 | 6.2 | 9.63 | > 500 | > 102 | 5.7 | > 152 | 4.91 | > 80.6 | 2 - 5 | > 51.9 | 3.3 |  | 
8 | O=C(c1cc2c([nH]c3ccccc32)c(-c2ccccc2)n1)N1CCN(c2ccncc2)CC1 |  |  | 66.7 | 78.7 | 1.2 |  |  | 68.5 |  |  | 1.2 |  |  | 
9 | O=C(c1cc2c([nH]c3ccccc32)c(-c2ccccc2)n1)N1CCN(c2ccccn2)CC1 | > 42 |  | 34 | > 500 | > 66.7 | 11.9 | > 98 | 7.5 |  |  | > 14.7 | 5.1 |  | 
10 | O=C(c1cc2c([nH]c3ccccc32)c(-c2ccccc2)n1)N1CCN(c2ccc(Cl)cc2)CC1 |  |  | 33 | > 500 | > 12.9 |  |  | 38.6 |  |  | > 15.2 |  |  | 
11 | COc1ccccc1N1CCN(C(=O)c2cc3c([nH]c4ccccc43)c(-c3ccccc3)n2)CC1 | 25.6 | 4.9 | 3.35 | 205 | 58.7 | 8 | 89 | 3.49 | 41.8 | 2 - 5 | 61.1 | 2.3 | 4 | 4
12 | O=C(c1cc2c([nH]c3ccccc32)c(-c2ccccc2)n1)N1CCN(c2ccccc2)CC1 | 5.2 | 4.5 | 12.5 | 38.1 | 2.3 | 7.3 | 3 | 16.3 | 8.5 |  | 3 | 12.5 |  | 
13 | O=C(c1cc2c([nH]c3ccccc32)c(-c2ccccc2)n1)N1CCN(c2ccc(F)cc2)CC1 | > 22.4 | 11.3 | 14.1 | > 500 | > 28.6 | 22.3 | > 39.7 | 17.5 | > 44.2 |  | > 35.5 | 12.6 |  | 
14 | O=C(c1cc2c([nH]c3ccccc32)c(-c2ccccc2)n1)N1CCN(c2ccccc2Cl)CC1 | > 58.8 | 12.2 | 15.7 | > 500 | > 71.6 | 8.5 | > 86.2 | 6.98 | > 41 |  | > 31.8 | 5.8 |  | 
15 | O=C(c1cc2c([nH]c3ccccc32)c(-c2ccccc2)n1)N1CCN(c2cccc(Cl)c2)CC1 | 2.7 | 3.3 | 15.9 | 18.4 | 1.4 | 6.8 | 1.8 | 13.2 | 5.6 |  | 1.2 | 10.2 |  | 
16 | CCCCCCCCCCCCCCCCOP(=O)([O-])OCC[N+](C)(C)C [MILTEFOSINE] |  | 4.8 | 12.6 |  |  | 6.4 |  | 3.12 |  |  |  | 2.8 |  | 
17 | N=C(N)c1ccc(OCCCCCOc2ccc(C(=N)N)cc2)cc1 [PENTAMIDINE] |  | 2.7 | 8.31 |  |  | 23.7 |  | 6.4 |  |  |  | 1.6 |  | 
